Results on three compounds are retold here after PMC5299621 (The Journal of General Physiology, 2017).

For orientation: Hill slope means a measure of the steepness of the concentration-response curve.

Test [1] has as its target T1, hTRPM2 G1389A mutant (Homo sapiens, UniProt O94759, G1389A). The experiment in a line: Whole-cell recording of calcium-induced TRPM2 currents, G1389A mutant. The test is classed as cell-based. To be noted: 50 mM calcium, intracellular solution. In short, it runs like this: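 Transiently transfected HEK293 cells were compared with untransfected and WT-expressing cells by whole-cell recording at RT. Cells were held at 0 mV with a 500-ms ramp from −100 to 100 mV every 5 s. At least six cells per condition.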

The target of the next test is hTRPM2 WT channel (Homo sapiens, UniProt O94759). The experiment in a line: Whole-cell recording of ADPR-induced currents, HEK293 cells expressing WT hTRPM2. The test is classed as cell-based.
Sequence of hTRPM2 WT channel (O94759 whole entry): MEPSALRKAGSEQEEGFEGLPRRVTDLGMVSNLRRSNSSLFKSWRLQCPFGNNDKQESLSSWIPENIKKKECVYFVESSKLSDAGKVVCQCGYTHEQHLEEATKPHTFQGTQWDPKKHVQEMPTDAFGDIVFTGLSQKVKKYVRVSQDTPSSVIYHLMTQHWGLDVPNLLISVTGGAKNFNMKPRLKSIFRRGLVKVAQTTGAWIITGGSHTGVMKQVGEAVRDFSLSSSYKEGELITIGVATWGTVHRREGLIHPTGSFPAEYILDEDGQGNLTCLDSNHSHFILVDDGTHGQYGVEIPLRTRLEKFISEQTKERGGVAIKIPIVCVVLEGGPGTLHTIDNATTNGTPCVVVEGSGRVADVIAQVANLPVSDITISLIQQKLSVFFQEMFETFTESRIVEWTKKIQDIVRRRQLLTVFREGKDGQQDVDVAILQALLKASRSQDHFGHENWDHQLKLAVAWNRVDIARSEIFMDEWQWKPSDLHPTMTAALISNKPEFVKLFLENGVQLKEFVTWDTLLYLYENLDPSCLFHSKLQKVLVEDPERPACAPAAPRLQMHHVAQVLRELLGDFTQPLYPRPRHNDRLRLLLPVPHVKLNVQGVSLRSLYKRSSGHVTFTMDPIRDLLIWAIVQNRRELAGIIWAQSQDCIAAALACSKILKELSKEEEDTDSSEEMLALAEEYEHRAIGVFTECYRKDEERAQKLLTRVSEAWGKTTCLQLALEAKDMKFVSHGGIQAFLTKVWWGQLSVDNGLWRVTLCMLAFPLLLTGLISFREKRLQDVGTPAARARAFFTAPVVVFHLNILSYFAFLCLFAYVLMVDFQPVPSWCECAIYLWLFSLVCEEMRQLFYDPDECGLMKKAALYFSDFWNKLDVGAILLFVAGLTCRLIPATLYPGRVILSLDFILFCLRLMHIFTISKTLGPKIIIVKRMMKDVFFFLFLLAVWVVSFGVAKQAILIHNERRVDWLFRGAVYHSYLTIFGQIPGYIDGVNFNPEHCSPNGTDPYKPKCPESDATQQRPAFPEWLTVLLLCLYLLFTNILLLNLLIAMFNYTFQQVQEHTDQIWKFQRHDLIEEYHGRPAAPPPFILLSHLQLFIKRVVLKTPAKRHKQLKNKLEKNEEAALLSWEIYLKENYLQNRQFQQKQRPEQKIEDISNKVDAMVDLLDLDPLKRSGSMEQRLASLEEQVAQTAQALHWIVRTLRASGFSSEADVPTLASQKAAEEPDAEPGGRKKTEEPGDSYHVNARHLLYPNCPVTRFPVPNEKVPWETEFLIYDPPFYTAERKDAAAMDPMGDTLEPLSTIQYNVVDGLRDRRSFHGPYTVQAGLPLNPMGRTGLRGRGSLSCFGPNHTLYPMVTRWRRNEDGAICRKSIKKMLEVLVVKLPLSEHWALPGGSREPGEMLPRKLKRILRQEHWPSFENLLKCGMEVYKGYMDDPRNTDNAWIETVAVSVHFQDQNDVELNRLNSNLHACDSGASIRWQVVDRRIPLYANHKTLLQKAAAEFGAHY
The target in a further test is hTRPM2 H1346W mutant (Homo sapiens, UniProt O94759, H1346W). As to the kind of experiment: Whole-cell ADPR-induced currents, HEK293, H1346W mutant. In kind it is cell-based.
Sequence of hTRPM2 H1346W mutant (O94759 whole entry H1346W): as the sequence (O94759 whole entry) above, with H1346W counted along it
For another test, the target named is hTRPM2 T1347F mutant (Homo sapiens, UniProt O94759, T1347F). The experiment in a line: Whole-cell ADPR-induced currents, HEK293, T1347F mutant. In kind it is cell-based.
Sequence of hTRPM2 T1347F mutant (O94759 whole entry T1347F): as the sequence (O94759 whole entry) above, with T1347F counted along it
Another test deals with hTRPM2 T1347Y mutant (Homo sapiens, UniProt O94759, T1347Y). The experiment in a line: Whole-cell ADPR-induced currents, HEK293, T1347Y mutant. In kind it is cell-based.
Sequence of hTRPM2 T1347Y mutant (O94759 whole entry T1347Y): as the sequence (O94759 whole entry) above, with T1347Y counted along it
For the next test, the target named is hTRPM2 L1379S mutant (Homo sapiens, UniProt O94759, L1379S). The experiment in a line: Whole-cell ADPR-induced currents, HEK293, L1379S mutant. The test is classed as cell-based.
Sequence of hTRPM2 L1379S mutant (O94759 whole entry L1379S): as the sequence (O94759 whole entry) above, with L1379S counted along it
In another test the target is hTRPM2 S1391A mutant (Homo sapiens, UniProt O94759, S1391A). As to the kind of experiment: Whole-cell ADPR-induced currents, HEK293, S1391A mutant. In kind it is cell-based.
Sequence of hTRPM2 S1391A mutant (O94759 whole entry S1391A): as the sequence (O94759 whole entry) above, with S1391A counted along it
The next test concerns the target hTRPM2 E1409A mutant (Homo sapiens, UniProt O94759, E1409A). As to the kind of experiment: Whole-cell ADPR-induced currents, HEK293, E1409A mutant. The test is classed as cell-based.
Another test addresses hTRPM2 E1409Q mutant (Homo sapiens, UniProt O94759, E1409Q). As to the kind of experiment: Whole-cell ADPR-induced currents, HEK293, E1409Q mutant. In kind it is cell-based.
Test [2] addresses T1, hTRPM2 G1389A mutant. As to the kind of experiment: Whole-cell ADPR-induced currents, HEK293, G1389A mutant. The test is classed as cell-based. The conditions noted are these: 3 µM and 100 µM ADPR (Fig. 3 C). In short, it runs like this: (§1)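 HEK293 cells were cotransfected with 50 ng EGFP plus 1 µg WT or mutant hTRPM2 plasmid and recorded 24–36 h later, choosing cells of similar fluorescence and size. Recording was whole-cell at RT. […] Cells were held at 0 mV with a 500-ms ramp from −100 to 100 mV every 5 s. Currents were normalized to same-day mean maximal WT current. EC50 came from Hill fits. At least five cells per condition.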

Another test has as its target hTRPM2 H1346F mutant (Homo sapiens, UniProt O94759, H1346F). As to the kind of experiment: Whole-cell ADPR-induced currents, HEK293, H1346F mutant. In kind it is cell-based. The conditions noted are these: H1346F (Fig. 5 B). In a few lines: as §1
Another test has as its target hTRPM2 T1347I mutant (Homo sapiens, UniProt O94759, T1347I). The experiment in a line: Whole-cell ADPR-induced currents, HEK293, T1347I mutant. The test is classed as cell-based. The conditions noted are these: T1347I (Fig. 5 C). In a few lines: as §1
For the next test, the target named is hTRPM2 R1433L mutant (Homo sapiens, UniProt O94759, R1433L). As to the kind of experiment: Whole-cell ADPR-induced currents, HEK293, R1433L mutant. To be noted: R1433L (Fig. 5 E). In kind it is cell-based. In short, it runs like this:
as §1

The target in the next test is hTRPM2 R1433Q mutant (Homo sapiens, UniProt O94759, R1433Q). As to the kind of experiment: Whole-cell ADPR-induced currents, HEK293, R1433Q mutant. The conditions noted are these: R1433Q (Fig. 5 E). In kind it is cell-based. In short, it runs like this: as §1
Sequence of hTRPM2 R1433Q mutant (O94759 whole entry R1433Q): as the sequence (O94759 whole entry) above, with R1433Q counted along it
The next test addresses hTRPM2 Y1349F mutant (Homo sapiens, UniProt O94759, Y1349F). As to the kind of experiment: Whole-cell ADPR-induced currents, HEK293, Y1349F mutant. In kind it is cell-based. The conditions noted are these: Y1349F (Fig. 6 B). In a few lines:
as §1

Another test has as its target hTRPM2 Y1349S mutant (Homo sapiens, UniProt O94759, Y1349S). As to the kind of experiment: Whole-cell ADPR-induced currents, HEK293, Y1349S mutant. In kind it is cell-based. To be noted: Y1349S (Fig. 6 B). In short, it runs like this: as §1
A further test has as its target hTRPM2 L1484A mutant (Homo sapiens, UniProt O94759, L1484A). The experiment in a line: Whole-cell ADPR-induced currents, HEK293, L1484A mutant. In kind it is cell-based. To be noted: 3 µM and 100 µM ADPR (Fig. 3 C). In a few lines:
as §1

The target in the next test is hTRPM2 D1287A mutant (Homo sapiens, UniProt O94759, D1287A). The experiment in a line: Whole-cell ADPR-induced currents, HEK293, D1287A mutant. In kind it is cell-based. The conditions noted are these: ADPR 100 µM (Fig. 8). In a few lines: as §1
Sequence of hTRPM2 D1287A mutant (O94759 whole entry D1287A): as the sequence (O94759 whole entry) above, with D1287A counted along it
The target of the next test is hTRPM2 S1340A mutant (Homo sapiens, UniProt O94759, S1340A). As to the kind of experiment: Whole-cell ADPR-induced currents, HEK293, S1340A mutant. In kind it is cell-based. To be noted: ADPR 100 µM (Fig. 8). In a few lines: as §1
Sequence of hTRPM2 S1340A mutant (O94759 whole entry S1340A): as the sequence (O94759 whole entry) above, with S1340A counted along it
A further test has as its system TRPM2 E1409K mutation. To be noted: ref Perraud et al., 2005, Tóth et al., 2014; cited from earlier work.
Test [3] deals with T1, hTRPM2 G1389A mutant. As to the kind of experiment: Whole-cell recording of H2O2-induced TRPM2 currents, G1389A mutant. The test is classed as cell-based. The conditions noted are these: extracellular H2O2, 10 mM / 30 mM. In short, it runs like this: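 Whole-cell recording at RT was done on transiently transfected HEK293 cells, alongside untransfected and WT-expressing cells. Pipette: 147 mM NaCl, 0.05 mM EGTA, 1 mM MgCl2, 10 mM HEPES, pH 7.3. Cells were held at 0 mV with a 500-ms ramp from −100 to 100 mV every 5 s. At least six cells per condition.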

T1 sequence (O94759 whole entry G1389A): as the sequence (O94759 whole entry) above, with G1389A counted along it
Sequence of hTRPM2 Y1349S mutant (O94759 whole entry Y1349S): as the sequence (O94759 whole entry) above, with Y1349S counted along it
Sequence of hTRPM2 T1347I mutant (O94759 whole entry T1347I): as the sequence (O94759 whole entry) above, with T1347I counted along it
Sequence of hTRPM2 L1484A mutant (O94759 whole entry L1484A): as the sequence (O94759 whole entry) above, with L1484A counted along it
Sequence of hTRPM2 Y1349F mutant (O94759 whole entry Y1349F): as the sequence (O94759 whole entry) above, with Y1349F counted along it
Sequence of hTRPM2 R1433L mutant (O94759 whole entry R1433L): as the sequence (O94759 whole entry) above, with R1433L counted along it
Sequence of hTRPM2 H1346F mutant (O94759 whole entry H1346F): as the sequence (O94759 whole entry) above, with H1346F counted along it
Sequence of hTRPM2 E1409Q mutant (O94759 whole entry E1409Q): as the sequence (O94759 whole entry) above, with E1409Q counted along it
Sequence of hTRPM2 E1409A mutant (O94759 whole entry E1409A): as the sequence (O94759 whole entry) above, with E1409A counted along it

Consider `[Ca+2]` [calcium], for which, on hTRPM2 G1389A mutant [1], the “Channel activation by calcium” value was “readily activated”.
For adenosine diphosphate ribose [ADPR], the Hill slope at hTRPM2 WT channel is 2.6; at hTRPM2 H1346W mutant, 2.0; at hTRPM2 T1347F mutant it was 1.2; at hTRPM2 T1347Y mutant, 1.3; at hTRPM2 L1379S mutant, 1.0; on hTRPM2 S1391A mutant, 2.7. For the same compound, the Hill slope was determined as 1.5 at hTRPM2 E1409A mutant and 1.6 at hTRPM2 E1409Q mutant. The “Channel activation by ADPR” value on hTRPM2 G1389A mutant [2] is “failed to be activated”; at hTRPM2 Y1349F mutant, “did not significantly alter channel activation”; at hTRPM2 Y1349S mutant, “neither Y1349A nor Y1349S mutant could be activated”. Besides, the “Channel sensitivity to ADPR” value is “completely insensitive” at hTRPM2 H1346F mutant and “completely lost sensitivity” at hTRPM2 T1347I mutant. Besides, the “Response to ADPR” value on hTRPM2 R1433L mutant and on hTRPM2 R1433Q mutant was “no response” in each case. Besides, the “Channel function with ADPR” value on hTRPM2 L1484A mutant is on record as “lack of channel function”. In addition, the “Activity induced by ADPR” value on hTRPM2 D1287A mutant and at hTRPM2 S1340A mutant was “normal activity” each time. Besides, in the test with TRPM2 E1409K mutation, the “Impact of mutation on ADPR binding to the NUDT9-H domain” value is “little impact”.
Take `OO` [H2O2]: the H2O2-induced current result on hTRPM2 G1389A mutant [3] is given as “failed to induce a current”.
